Measurements taken from paper PMC11661184 (bioRxiv, 2024).
“Also recorded” adds a separate entry of the source.

Legend:
CaM (Calmodulin-agarose) = assay: CaM-agarose pulldown of TRPA1 constructs; assay type: binding; conditions: MBP-tagged, expressed in HEK293T, absence or presence of Ca2+
In short: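 HEK293T cells were transfected with tagged TRPA1 constructs and lysed after 16-24 h in Tris pH 8.0 buffer containing 5 mM DDM and 500 µM EGTA. Free Ca²⁺ was set with CaCl₂, calculated from EGTA constants. 100 µg lysate was incubated with CaM-agarose for 1 h at 4 °C, washed, then eluted with 5 mM EGTA. Detection was by anti-FLAG or anti-MBP immunoblot, with tubulin input control. Enrichment is relative to the maximum within each replicate.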

CaM12 = CaM12 (Homo sapiens, UniProt P0DP23); assay: Isothermal titration calorimetry, CaM12; assay type: binding; conditions: ITC, 2 mM Ca2+
In short: (§1)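 The ITC cell held 15 µM CaM variant and the syringe 810 µM hTRPA1¹⁰⁸⁹⁻¹¹¹⁹ peptide. Both were buffer-matched in storage buffer (50 mM Tris pH 8.0, 150 mM NaCl, 2 mM CaCl₂, 0.1 mM PMSF). There were 35 injections spaced 240 s apart, with stirring at 290 RPM. Data were fitted to a one-site model.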

WT CaM = WT CaM (Homo sapiens, UniProt P0DP23); assay: Isothermal titration calorimetry, WT CaM; assay type: binding; conditions: ITC, 2 mM Ca2+
In short: as §1

15N-labeled CaM12 = assay: 15N-1H HSQC NMR, CaM12; assay type: binding, human; conditions: 1:1 molar ratio, 25 °C, 700 MHz
15N-labeled WT CaM = assay: 15N-1H HSQC NMR, WT CaM; assay type: binding, human; conditions: 1:1 molar ratio, 25 °C, 700 MHz
hTRPA1^Δ1109–1119 = assay: TEVC block of residual current, hTRPA1^Δ1109–1119; assay type: cell-based, human; conditions: 10 µM A-967079

| Compound | CaM binding of MBP-tagged C-terminal peptides (CaM (Calmodulin-agarose)) | Number of binding events observed (CaM12) | Number of binding events observed (WT CaM) | Chemical shift perturbations (CSPs) (15N-labeled CaM12) | Chemical shift perturbations (CSPs) (15N-labeled WT CaM) | Inhibition of residual activity (hTRPA1^Δ1109–1119) |
| --- | --- | --- | --- | --- | --- | --- |
| hTRPA1^1089–1119: hTRPA1 distal C-terminus peptide, residues 1089–1119, bacterially purified and liberated from MBP (DRFKKEQMEQRNSRWNTVLRAVKAKTHHLEP) | bound CaM in a Ca^2+-dependent manner | single binding event | single binding event | observed predominantly in the C-lobe; also recorded: more CSPs in the C-lobe than WT CaM | observed predominantly in the C-lobe | – |
| CCC(=N\O)/C(C)=C/c1ccc(F)cc1 [A-967079] | – | – | – | – | – | inhibited |
